Reference: publication PMC3669693 (Journal of neuroimmune pharmacology : the official journal …, 2012)
Several values for one entry are separate records, joined by “and”; a condition that tells them apart may be missing. Equal entries are not always repeated. Where two headings read alike, the source gives them in different places.

How the values were obtained:
[1] = test system: HA-GPR55E/βarr2-GFP U2OS cells; experiment: LDH cytotoxicity assay; format: cell-based; settings: for toxicity to the cells (released LDH): at concentrations employed in this study (10 and 30 μM)
[2] = target: T1, GPR55 (Homo sapiens, UniProt Q9Y2T6); settings: cited from earlier work
T1 sequence (Q9Y2T6 1-292 limits assumed): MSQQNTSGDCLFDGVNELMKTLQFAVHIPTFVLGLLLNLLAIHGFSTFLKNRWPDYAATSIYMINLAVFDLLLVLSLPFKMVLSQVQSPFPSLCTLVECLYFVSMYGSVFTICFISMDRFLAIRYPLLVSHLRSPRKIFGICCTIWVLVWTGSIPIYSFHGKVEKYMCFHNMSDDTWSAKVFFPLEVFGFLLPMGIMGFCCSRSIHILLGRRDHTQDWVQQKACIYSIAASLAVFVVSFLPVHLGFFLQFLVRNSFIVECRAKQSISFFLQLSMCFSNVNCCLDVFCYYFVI

[3] = target: T1, GPR55; experiment: GPR55 internalization assay, immunocytochemistry; format: cell-based; settings: for effect on GPR55 internalization induced by ML184, ML185, ML186: 10 μM pre-incubation, agonist 5 μM of each ML compound; for effect on LPI-induced GPR55 internalization / effect on SR141716A-induced GPR55 internalization / GPR55 receptor localization, compound alone: 10 μM; for effect on LPI-induced GPR55 internalization / effect on SR141716A-induced GPR55 internalization: 15 min pre-incubation; for effect on LPI-induced GPR55 internalization: agonist 3 μM LPI; for effect on SR141716A-induced GPR55 internalization: agonist 30 μM SR141716A; for GPR55 receptor localization, compound alone: no agonist; for GPR55 receptor internalization, compound alone: 40 min, RT
[4] = target: T1, GPR55; experiment: β-arrestin assessment of GPR55 activation; format: cell-based; settings: for maximal inhibition of LPI response / effect of low concentrations on LPI-mediated βarr2-GFP recruitment: agonist 3 μM LPI; for maximal inhibition of LPI response / maximal inhibition of SR141716A response: normalized to agonist response; for recruitment of βarr2-GFP by compound alone: no agonist, AEA 0.1–30 μM
Summary of the method: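 U2OS cells stably co-expressing HA-GPR55E and βarr2-GFP were seeded on glass coverslips, kept overnight at 37°C/5% CO2 and assayed in HBSS. Test compound (0.01–30 μM) was pre-incubated 15 min, then co-incubated 40 min RT with 3 μM LPI or 30 μM SR141716A. Fixation: 4% paraformaldehyde, 25 min. Imaging: 488 nm, 40X oil. Fluorescent pit counts were normalized to agonist response (100%), with sigmoidal fits for IC50. Three experiments in duplicate.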

[5] = target: T1, GPR55; settings: read-out: EC50, agonist at GPR55 (βarr2-GFP distribution); previous study; ref Kapur et al. 2009; cited from earlier work
[6] = test system: CB2 receptor; settings: ref Porter et al., 2002; cited from earlier work
[7] = target: T1, GPR55; settings: read-out: agonist potency at GPR55; ref Ryberg et al., 2007; cited from earlier work
[8] = test system: CB1 receptor; settings: ref Porter et al., 2002; cited from earlier work
[9] = test system: CB1; settings: read-out: agonist potency at CB1; ref Ryberg et al., 2007; cited from earlier work
[10] = test system: CB2; settings: read-out: agonist potency at CB2; ref Ryberg et al., 2007; cited from earlier work
[11] = 10 μM + 3 μM LPI, % of total LDH activity
[12] = 10 μM + 30 μM SR141716A, % of total LDH activity
[13] = 10 μM alone, % of total LDH activity (1% Triton X-100)
[14] = 30 μM + 3 μM LPI, % of total LDH activity
[15] = 30 μM + 30 μM SR141716A, % of total LDH activity
[16] = 30 μM alone, % of total LDH activity (1% Triton X-100)

With CCCCC/C=C\C/C=C\C/C=C\C/C=C\CCCC(=O)NCCO [AEA, N-arachidonyl ethanolamine] the “Cell death, %” value [1, 11] was 6.12%, the “Cell death, %” value [1, 12] was 6.79% and the “Cell death, %” value [1, 13] was 5.90%. The “Cell death, %” value [1, 14] was 5.86%, the “Cell death, %” value [1, 15] was 8.02% and the “Cell death, %” value [1, 16] was 5.93%. The “toxicity to the cells (released LDH)” value [1] was “neither AEA nor virodhamine are toxic”, the “activation of GPR55” value ([2]; previous findings of the laboratory, ref Kapur et al., 2009) was “did not activate GPR55” and the “effect on GPR55 internalization induced by ML184, ML185, ML186” value [3] was “largely attenuated”. The “effect on LPI-induced GPR55 internalization” value [3] was “markedly decreased receptor internalization”, the “effect on SR141716A-induced GPR55 internalization” value [3] was “markedly decreased receptor internalization” and the “GPR55 receptor localization, compound alone” value [3] was “membrane bound receptors”. For the same compound, the IC50 [4] was 5910 nM and 12000 nM, the “maximal inhibition of LPI response” value [4] was 20% and the “maximal inhibition of SR141716A response” value ([4]; agonist 30 μM SR141716A) was 65%. For the same compound, the “recruitment of βarr2-GFP by compound alone” value [4] was “did not result in recruitment of βarr2-GFP” and the “effect of low concentrations on LPI-mediated βarr2-GFP recruitment” value ([4]; low concentrations) was “enhanced the recruitment”.
In the case of CCCCCCC(C)(C)c1ccc([C@@H]2C[C@H](O)CC[C@H]2CCCO)c(O)c1 [CP55,940], the “type of activity at GPR55” value ([2]; ref Henstridge et al. 2009, Kapur et al. 2009, Pineiro et al. 2011) is given as “antagonist/partial agonist”.
With Cc1cccc(N2CCN(C(=O)c3cc(S(=O)(=O)N(C)C)ccc3N3CCCC3)CC2)c1C [ML184, 3-[4-(2,3-dimethylphenyl)piperazine-1-carbonyl]-N,N-dimethyl-4-pyrrolidin-1-ylbenzenesulfonamide] the “GPR55 receptor internalization, compound alone” value (from here on “GPR55 receptor internalization”) ([3]; 5 μM) was “resulted in receptor internalization”.
For COc1ccc(-c2csc(NC(=O)CSc3nnc4c(C)cc5ccccc5n34)n2)cc1 [ML185, N-[4-(4-methoxyphenyl)-1,3-thiazol-2-yl]-2-[(4-methyl-[1,2,4]triazolo[4,3-a]quinolin-1-yl)sulfanyl]acetamide], the “GPR55 receptor internalization” value ([3]; 5 μM) was “resulted in receptor internalization”.
With COc1ccc(S(=O)(=O)N2CCOCC2)cc1NC(=O)c1cc2c(s1)CCCC2 [ML186, N-(2-methoxy-5-morpholin-4-ylsulfonylphenyl)-4,5,6,7-tetrahydro-1-benzothiophene-2-carboxamide] the “GPR55 receptor internalization” value ([3]; 5 μM) was “resulted in receptor internalization”.
In the case of Cc1c(C(=O)NN2CCCCC2)nn(-c2ccc(Cl)cc2Cl)c1-c1ccc(Cl)cc1 [SR141716A, N-(piperidin-1-yl)-5-(4-chlorophenyl)-1-(2,4-dichlorophenyl)-4-methyl-1H-pyrazole-3-carboxamide], the “Cell death, %” value [1, 16] is listed as 7.12%, the “GPR55 receptor internalization” value ([3]; 30 μM) is listed as “loss of membrane staining and the appearance of cytosolic fluorescent aggregates corresponding to internalized receptors” and the EC50 [5] is listed as 3900 nM.
For CCCCC/C=C\C/C=C\C/C=C\C/C=C\CCCC(=O)OCCN [virodhamine, O-arachidonoyl ethanolamine], the “type of activity at the CB2 receptor” value [6] is given as “full agonist”, the “Cell death, %” value [1, 11] is given as 6.94% and the “Cell death, %” value [1, 12] is given as 6.44%. The “Cell death, %” value [1, 13] was 7.27%, the “Cell death, %” value [1, 14] was 8.73% and the “Cell death, %” value [1, 15] was 6.93%. For the same compound, the “Cell death, %” value [1, 16] was 8.08%, the “toxicity to the cells (released LDH)” value [1] was “neither AEA nor virodhamine are toxic” and the “effect on GPR55 internalization induced by ML184, ML185, ML186” value [3] was “largely attenuated”. The “effect on LPI-induced GPR55 internalization” value [3] was “strikingly decreased receptor internalization”, the “effect on SR141716A-induced GPR55 internalization” value [3] was “strikingly decreased receptor internalization” and the “GPR55 receptor localization, compound alone” value [3] was “receptors were localized to the membrane”. The EC50 [7] was 12 nM, the “type of activity at the CB1 receptor” value [8] was “partial agonist/antagonist” and the “maximal inhibition of LPI response” value [4] was 46%. For the same compound, the “maximal inhibition of SR141716A response” value ([4]; agonist 30 μM SR141716A) was 68%, the “recruitment of βarr2-GFP by compound alone” value [4] was “weak recruitment of βarr2-GFP” and the “effect of low concentrations on LPI-mediated βarr2-GFP recruitment” value ([4]; low concentrations) was “enhanced the recruitment”. For the same compound, the “effect of low concentrations on SR141716A-mediated βarr2-GFP recruitment” value ([4]; low concentrations, agonist 30 μM SR141716A) was “enhanced the recruitment”, the EC50 [9] was 2900 nM and the EC50 [10] was 381 nM.
For lysophosphatidylinositol [LPI], the “Cell death, %” value ([1]; 3 μM alone, % of total LDH activity (1% Triton X-100)) is listed as 7.08%, the “GPR55 receptor internalization” value ([3]; 3 μM) is listed as “loss of membrane staining and the appearance of cytosolic fluorescent aggregates corresponding to internalized receptors” and the EC50 [5] is listed as 1200 nM.
